Source: ChEMBL document CHEMBL1128674, “Evaluation of physicochemical parameters important to the oral bioavailability of peptide-like compounds: implications for the synthesis of renin inhibitors” (J Med Chem, 1995)

How the values were obtained:
[1] = Acid dissociation constant of the compound; type: ADME
[2] = Partition coefficient (logP); type: physicochemical; conditions: octanol/water
Outline: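 Log P obtained by a correlation method at pH 6.5.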

SMILES | pKa [1] | logP [2]
CC(C)C[C@H](O)[C@H](O)[C@H](CC1CCCCC1)NC(=O)CN | 7.5 | 1.52
CC(C)C[C@H](O)[C@H](O)[C@H](CC1CCCCC1)NC(=O)/C=C/c1ccccc1 | – | 3.61
CC(C)C[C@H](O)[C@H](O)[C@H](CC1CCCCC1)NC(=O)C[C@@H](NC(=O)OC(C)(C)C)C(=O)O | 4.7 | 2.06
CC(C)C[C@H](O)[C@H](O)[C@@H](N)CC1CCCCC1 | – | 1.86
CC(C)C[C@H](O)[C@H](O)[C@H](CC1CCCCC1)NC(=O)CCCCCc1ccccc1 | – | 4.66

More lines, now with the values ahead:

pKa [1] | logP [2] | SMILES
5.9 | 2.03 | CC(C)C[C@H](O)[C@H](O)[C@H](CC1CCCCC1)NC(=O)[C@H](Cc1csc(N)n1)NC(=O)[C@H](Cc1ccccc1)NS(=O)(=O)N1CCN(C(=O)CCC(=O)O)CC1
– | 3.01 | CC(C)C[C@H](O)[C@H](O)[C@H](CC1CCCCC1)NC(=O)[C@H](Cc1csc(N)n1)NC(=O)[C@H](Cc1ccccc1)NS(=O)(=O)N1CCOCC1
– | 4.9 | CCCC[C@H](NC(=O)[C@H](Cc1ccccc1)n1cccc1)C(=O)N[C@@H](CC1CCCCC1)[C@@H](O)[C@@H](O)CC(C)C
